Experimental data as given in ChEMBL document CHEMBL4033643, “Synthesis and in vitro antitumour activity of crassalactone D, its stereoisomers and novel cinnamic ester derivatives” (Eur J Med Chem, 2017).
The source made the active and inactive calls. No cut-off for these calls is given here.

Legend:
MRC5 = test: Cytotoxicity against human MRC5 cells assessed as reduction in cell viability after 72 hrs by MTT assay; assay type: cell-based; conditions: MRC5, 72 h
HeLa = test: Cytotoxicity against human HeLa cells assessed as reduction in cell viability after 72 hrs by MTT assay; assay type: functional, cell-based
MDA-MB-231 = test: Cytotoxicity against human MDA-MB-231 cells assessed as reduction in cell viability after 72 hrs by MTT assay; assay type: functional, cell-based; conditions: MDA-MB-231, 72 h
MCF7 = test: Cytotoxicity against human MCF7 cells assessed as reduction in cell viability after 72 hrs by MTT assay; assay type: functional, cell-based; conditions: MCF7, 72 h
Raji = test: Cytotoxicity against human Raji cells assessed as reduction in cell viability after 72 hrs by MTT assay; assay type: functional, cell-based
Jurkat = test: Cytotoxicity against human Jurkat cells assessed as reduction in cell viability after 72 hrs by MTT assay; assay type: functional, cell-based
HL-60 = test: Cytotoxicity against human HL60 cells assessed as reduction in cell viability after 72 hrs by MTT assay; assay type: functional, cell-based; conditions: HL-60, 72 h
K562 [1] = test: Cytotoxicity against human K562 cells assessed as reduction in cell viability after 72 hrs by MTT assay; assay type: functional, cell-based; conditions: K562, 72 h
A549 = test: Cytotoxicity against human A549 cells assessed as reduction in cell viability after 72 hrs by MTT assay; assay type: functional, cell-based; conditions: A549, 72 h
K562 [2] = test: Cell cycle arrest in human K562 cells assessed as accumulation at sub G1 phase at IC50 after 72 hrs by propidium iodide staining based flow cytometry (reference value: 1.48%); assay type: functional
K562 [3] = test: Cell cycle arrest in human K562 cells assessed as accumulation at G0/G1 phase at IC50 after 72 hrs by propidium iodide staining based flow cytometry (reference value: 38.48%); assay type: functional
K562 [4] = test: Cell cycle arrest in human K562 cells assessed as accumulation at S phase at IC50 after 72 hrs by propidium iodide staining based flow cytometry (reference value: 41.03%); assay type: functional
K562 [5] = test: Cell cycle arrest in human K562 cells assessed as accumulation at G2/M phase at IC50 after 72 hrs by propidium iodide staining based flow cytometry (reference value: 19.01%); assay type: functional
K562 [6] = test: Induction of apoptosis in human K562 cells assessed as specific apoptosis by Annexin V-FITC/propidium iodide staining based flow cytometry; assay type: functional; design: concentration or dose not given beside the values
K562 [7] = test: Induction of apoptosis in human K562 cells assessed as specific necrosis by Annexin V-FITC/propidium iodide staining based flow cytometry; assay type: functional; design: concentration or dose not given beside the values
K562 [8] = test: Induction of apoptosis in human K562 cells assessed as decrease in Bcl-2 expression level by Western blot analysis; assay type: functional, cell-based
Procedure, shortened: (§1)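 Western blot of treated K562 cells for Bcl-2, Bax, activated caspase 3 and cleaved PARP (85 kDa fragment). Blots developed by ECL, with band expression quantified by densitometry against an untreated control sample.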

K562 [9] = test: Induction of apoptosis in human K562 cells assessed as increase in Bax expression level by Western blot analysis; assay type: functional, cell-based; procedure, shortened: as §1
K562 [10] = test: Cell cycle arrest in human K562 cells assessed as total cell levels at G0/G1 phase at IC50 after 72 hrs by propidium iodide staining based flow cytometry (reference value: 39.97%); assay type: functional
K562 [11] = test: Cell cycle arrest in human K562 cells assessed as total cell levels at S phase at IC50 after 72 hrs by propidium iodide staining based flow cytometry (reference value: 36.49%); assay type: functional
K562 [12] = test: Cell cycle arrest in human K562 cells assessed as total cell levels at G2/M phase at IC50 after 72 hrs by propidium iodide staining based flow cytometry (reference value: 14.31%); assay type: functional
K562 [13] = test: Cell cycle arrest in human K562 cells assessed as total cell levels at M4 phase at IC50 after 72 hrs by propidium iodide staining based flow cytometry (reference value: 0.50%); assay type: functional
K562 [14] = test: Induction of apoptosis in human K562 cells assessed as gated necrotic cells by Annexin V-FITC/propidium iodide staining based flow cytometry (reference value: 0.24%); assay type: functional
K562 [15] = test: Induction of apoptosis in human K562 cells assessed as gated late apoptotic cells by Annexin V-FITC/propidium iodide staining based flow cytometry (reference value: 0.88%); assay type: functional
K562 [16] = test: Induction of apoptosis in human K562 cells assessed as gated viable cells by Annexin V-FITC/propidium iodide staining based flow cytometry (reference value: 95.78%); assay type: functional
K562 [17] = test: Induction of apoptosis in human K562 cells assessed as gated early apoptotic cells by Annexin V-FITC/propidium iodide staining based flow cytometry (reference value: 3.18%); assay type: functional
K562 [18] = test: Induction of apoptosis in human K562 cells assessed as total necrotic cells by Annexin V-FITC/propidium iodide staining based flow cytometry (reference value: 0.23%); assay type: functional
K562 [19] = test: Induction of apoptosis in human K562 cells assessed as total late apoptotic cells by Annexin V-FITC/propidium iodide staining based flow cytometry (reference value: 0.77%); assay type: functional
K562 [20] = test: Induction of apoptosis in human K562 cells assessed as total viable cells by Annexin V-FITC/propidium iodide staining based flow cytometry (reference value: 92.45%); assay type: functional
K562 [21] = test: Induction of apoptosis in human K562 cells assessed as total early apoptotic cells by Annexin V-FITC/propidium iodide staining based flow cytometry (reference value: 3.07%); assay type: functional

Structure (SMILES) | IC50 (MRC5) [µM] | IC50 (HeLa) [µM] | IC50 (MDA-MB-231) [µM] | IC50 (MCF7) [µM] | IC50 (Raji) [µM] | IC50 (Jurkat) [µM] | IC50 (HL-60) [µM] | IC50 (K562 [1]) [µM] | IC50 (A549) [µM] | Activity (K562 [2]) [%] | Activity (K562 [3]) [%] | Activity (K562 [4]) [%] | Activity (K562 [5]) [%] | Activity (K562 [6]) [%] | Activity (K562 [7]) [%] | Activity (K562 [8]) | Activity (K562 [9]) | Activity (K562 [10]) [%] | Activity (K562 [11]) [%] | Activity (K562 [12]) [%] | also measured
COc1ccc(/C=C/C(=O)O[C@H]2C[C@@]3(C=CC(=O)O3)O[C@@H]2c2ccccc2)cc1 | > 100 | 3.64 | > 100 | 2.22 | 99.8 | 21.1 | 6.37 | 1.11 | 23.1 | 1.57 | 30.72 | 42.64 | 25.07 | 15.35 | 3.15 | inactive | Active | 26.37 | 36.83 | 22.36 | Activity (K562 [13]): 1.35%; Activity (K562 [14]): 0.96%; Activity (K562 [15]): 4.41%; Activity (K562 [16]): 80.32%; Activity (K562 [17]): 14.31%; Activity (K562 [18]): 0.78%; Activity (K562 [19]): 3.58%; Activity (K562 [20]): 65.19%; Activity (K562 [21]): 11.61%
COc1ccc(/C=C/C(=O)O[C@H]2C[C@]3(C=CC(=O)O3)O[C@H]2c2ccccc2)cc1 | > 100 | 12.8 | 2.64 | 11.2 | 8.69 | 14.2 | 8.67 | 12.8 | 1.58 | 3.41 | 41.6 | 27.14 | 27.85 | 2.28 | 3.76 | inactive | Active | 37.38 | 24.97 | 25.02 | Activity (K562 [13]): 3.06%; Activity (K562 [14]): 0.37%; Activity (K562 [15]): 0.78%; Activity (K562 [16]): 93.46%; Activity (K562 [17]): 5.39%; Activity (K562 [18]): 0.36%; Activity (K562 [19]): 0.76%; Activity (K562 [20]): 91.39%; Activity (K562 [21]): 5.27%
O=C1C=C[C@]2(C[C@H](OC(=O)/C=C/c3ccc([N+](=O)[O-])cc3)[C@H](c3ccccc3)O2)O1 | > 100 | 11.5 | 4.48 | 7.55 | 11.8 | 10.2 | 4.32 | 14.3 | 3.12 | 20.43 | 30.42 | 29.17 | 19.98 | 81.97 | 0.64 | Active | Active | 27.84 | 27.16 | 18.29 | Activity (K562 [13]): 18.7%; Activity (K562 [14]): 3.37%; Activity (K562 [15]): 3.87%; Activity (K562 [16]): 13.94%; Activity (K562 [17]): 78.82%; Activity (K562 [18]): 0.68%; Activity (K562 [19]): 0.78%; Activity (K562 [20]): 2.81%; Activity (K562 [21]): 15.89%
O=C1C=C[C@]2(C[C@H](OC(=O)/C=C/c3ccc(F)cc3)[C@H](c3ccccc3)O2)O1 | > 100 | 12 | 1.02 | 15.6 | 17.3 | 15.4 | 12 | 9.05 | 1.21 | 14.87 | 23.2 | 37.11 | 24.82 | 85.69 | 3.78 | Active | Active | 19.29 | 31.52 | 29.05 | Activity (K562 [13]): 4.05%; Activity (K562 [14]): 0.36%; Activity (K562 [15]): 2.62%; Activity (K562 [16]): 13.78%; Activity (K562 [17]): 83.24%; Activity (K562 [18]): 0.23%; Activity (K562 [19]): 1.7%; Activity (K562 [20]): 2.45%; Activity (K562 [21]): 60.46%
COc1ccc(/C=C/C(=O)O[C@H]2C[C@]3(C=CC(=O)O3)O[C@@H]2c2ccccc2)cc1 | > 100 | 3.34 | > 100 | 3.14 | 89.7 | 58.1 | 8.67 | 2.12 | 33.6 | 3.39 | 21.08 | 41.08 | 34.45 | 37.78 | 3.86 | inactive | Active | 16.74 | 32.71 | 27.1 | Activity (K562 [13]): 2.67%; Activity (K562 [14]): 0.27%; Activity (K562 [15]): 2.92%; Activity (K562 [16]): 59.39%; Activity (K562 [17]): 37.43%; Activity (K562 [18]): 0.2%; Activity (K562 [19]): 2.17%; Activity (K562 [20]): 44.16%; Activity (K562 [21]): 27.83%
O=C1C=C[C@@]2(C[C@H](OC(=O)/C=C/c3ccc([N+](=O)[O-])cc3)[C@@H](c3ccccc3)O2)O1 | > 100 | 9.45 | > 100 | 12.5 | > 100 | 86.5 | 1.32 | 7.45 | 56.2 | 2.93 | 33.85 | 38.08 | 25.14 | 10.54 | 2.18 | inactive | Active | 31.72 | 34.91 | 22.88 | Activity (K562 [13]): 2.67%; Activity (K562 [14]): 1.89%; Activity (K562 [15]): 2.23%; Activity (K562 [16]): 84.01%; Activity (K562 [17]): 11.87%; Activity (K562 [18]): 1.64%; Activity (K562 [19]): 1.94%; Activity (K562 [20]): 73.05%; Activity (K562 [21]): 10.32%
O=C1C=C[C@]2(C[C@H](OC(=O)/C=C/c3ccccc3)[C@@H](c3ccccc3)O2)O1 | > 100 | 1.15 | 5.45 | 1.65 | 6.68 | 0.21 | 10 | 20.7 | 14.6 | 28.63 | 16.04 | 31.55 | 23.78 | 83.35 | 4.06 | Active | Active | 14.21 | 28.7 | 21.08 | Activity (K562 [13]): 25.37%; Activity (K562 [14]): 0.09%; Activity (K562 [15]): 4.92%; Activity (K562 [16]): 15.88%; Activity (K562 [17]): 79.11%; Activity (K562 [18]): 0.05%; Activity (K562 [19]): 3.27%; Activity (K562 [20]): 3.9%; Activity (K562 [21]): 59.12%
O=C1C=C[C@@]2(C[C@H](OC(=O)/C=C/c3ccc(F)cc3)[C@@H](c3ccccc3)O2)O1 | > 100 | 2.21 | > 100 | 21.5 | 55.4 | 22.2 | 4.48 | 1.05 | 25.5 | 2.61 | 41.18 | 33.71 | 22.5 | 4.02 | 3.58 | Active | Active | 36.51 | 30.81 | 19.95 | Activity (K562 [13]): 2.31%; Activity (K562 [14]): 0.54%; Activity (K562 [15]): 1.38%; Activity (K562 [16]): 91.63%; Activity (K562 [17]): 6.46%; Activity (K562 [18]): 0.52%; Activity (K562 [19]): 1.33%; Activity (K562 [20]): 88.51%; Activity (K562 [21]): 6.24%
